Measurements pooled from the literature.
Compare with care: the assays were run in different laboratories.
Target: Mitogen-activated protein kinase kinase kinase 15 (MAP3K15, Homo sapiens, UniProt Q6ZN16)
Sequence (Q6ZN16 1-1313, as in one of the studies): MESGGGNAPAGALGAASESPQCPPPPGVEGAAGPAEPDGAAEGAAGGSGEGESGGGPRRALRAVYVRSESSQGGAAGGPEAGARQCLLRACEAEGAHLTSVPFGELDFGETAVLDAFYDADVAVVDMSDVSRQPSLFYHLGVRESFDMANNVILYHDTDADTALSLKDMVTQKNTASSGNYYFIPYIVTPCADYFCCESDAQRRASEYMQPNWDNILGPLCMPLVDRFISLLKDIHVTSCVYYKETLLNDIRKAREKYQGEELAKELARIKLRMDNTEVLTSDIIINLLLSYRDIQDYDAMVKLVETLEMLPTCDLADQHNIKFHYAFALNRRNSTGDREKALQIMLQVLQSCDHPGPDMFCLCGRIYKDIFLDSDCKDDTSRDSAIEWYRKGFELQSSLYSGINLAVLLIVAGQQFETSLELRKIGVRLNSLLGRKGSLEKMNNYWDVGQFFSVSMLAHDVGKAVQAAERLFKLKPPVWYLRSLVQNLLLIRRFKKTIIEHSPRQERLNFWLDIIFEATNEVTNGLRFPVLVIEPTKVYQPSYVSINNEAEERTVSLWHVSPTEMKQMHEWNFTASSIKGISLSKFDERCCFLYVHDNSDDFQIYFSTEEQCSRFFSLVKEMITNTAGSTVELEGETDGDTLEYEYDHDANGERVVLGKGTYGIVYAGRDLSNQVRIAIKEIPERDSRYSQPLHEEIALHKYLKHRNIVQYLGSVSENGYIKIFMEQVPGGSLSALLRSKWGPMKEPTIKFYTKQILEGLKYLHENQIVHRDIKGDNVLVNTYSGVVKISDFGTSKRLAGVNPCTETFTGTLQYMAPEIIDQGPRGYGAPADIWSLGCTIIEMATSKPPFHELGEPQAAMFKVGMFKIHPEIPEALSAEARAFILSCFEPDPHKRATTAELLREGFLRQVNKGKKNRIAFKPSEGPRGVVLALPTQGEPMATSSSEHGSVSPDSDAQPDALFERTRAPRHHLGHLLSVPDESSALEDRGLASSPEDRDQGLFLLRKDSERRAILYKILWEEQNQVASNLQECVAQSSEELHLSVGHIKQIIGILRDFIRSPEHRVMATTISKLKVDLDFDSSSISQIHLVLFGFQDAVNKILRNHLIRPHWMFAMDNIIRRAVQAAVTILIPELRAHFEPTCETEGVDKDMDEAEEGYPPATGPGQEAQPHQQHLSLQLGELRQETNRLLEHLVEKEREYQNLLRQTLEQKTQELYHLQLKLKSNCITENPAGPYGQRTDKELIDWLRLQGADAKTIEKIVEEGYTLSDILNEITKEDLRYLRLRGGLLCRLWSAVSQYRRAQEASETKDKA

Cc1cnn2ncc(-c3ccnc(N(C)C)n3)c2c1
remaining binding (binding; 1 µM): 100%

C=CC(=O)N1CCC(C(=O)NCC(=O)N2CCN(c3nc(-c4cnc(N)nc4C(F)F)nc(N4CCOCC4)n3)CC2)CC1
remaining binding (binding, competition with immobilised ligand; 1 µM): 100%

C[C@@]1(Cc2ccc(C#N)cc2)C(=O)N(c2cc(Cl)cc(Cl)c2)c2ncc(C(=O)NC3(c4nc(C5CCC5)no4)CC3)n21
remaining binding (cell-free assay, competition with immobilised ligand; 1 µM): 81%

COc1ccnn2ncc(-c3ccnc(N(C)C)n3)c12
remaining binding (binding; 1 µM): 100%

Cc1nccc(COC(=O)N2C[C@@H]3[C@@H](CNC(=O)c4ccc5[nH]nnc5c4)[C@@H]3C2)n1
remaining binding (cell-free assay, competition with immobilised ligand; 1 µM): 95%

COc1cnc(Nc2cccc(S(N)(=O)=O)c2)nc1N1CCN(c2ccccc2)C(=O)C1
remaining binding (binding, competition with immobilised ligand; 1 µM): 69%

O=C(Nc1c[nH]nc1C(=O)NC1CCNCC1)c1cc(F)cc(F)c1
remaining binding (binding, competition with immobilised ligand; 1 µM): 100%

C[C@@H]1CCN(c2nccc(-c3cnn4ncccc34)n2)C1
remaining binding (binding; 1 µM): 100%

COc1ccc2c(c1)O[C@@H](c1ccc(OC)c(OC)c1)C[C@H]2NC(=O)C1(c2ccc3c(c2)OC(F)(F)O3)CC1
remaining binding (cell-free assay, competition with immobilised ligand; 1 µM): 88%

CN(C)c1nccc(-c2cnc3ncccn23)n1
remaining binding (binding; 1 µM): 100%

Nc1cnc(N2CCc3cc(S(=O)(=O)Nc4c(F)cc(Cl)cc4F)cc(N4CCCC4=O)c32)nc1
remaining binding (cell-free assay, competition with immobilised ligand; 1 µM): 100%

N[C@H]1CCN(c2nccc(-c3cnn4ncccc34)n2)C1
remaining binding (binding; 1 µM): 83%

O=C(c1ccc(Nc2ncc(Cl)c(-c3cc4ccccc4s3)n2)cc1)N1CCC(N2CCCC2)CC1
remaining binding (binding, competition with immobilised ligand; 1 µM): 55%

c1cnn2ncc(-c3ccnc(N4CCC45COC5)n3)c2c1
remaining binding (binding; 1 µM): 68%

Nc1ncc2c(n1)-c1c([nH]c3ccc(C#CC4CC4)cc13)CCCC2
remaining binding (binding, competition with immobilised ligand; 1 µM): 73%

O=C(c1ccc(Nc2ncc(Cl)c(-c3ccc(Cl)s3)n2)cc1)N1CCC(N2CCCC2)CC1
remaining binding (binding, competition with immobilised ligand; 1 µM): 52%

CCCOc1ccc([C@@H]2[C@@H](C(=O)O)[C@H](c3ccc4c(c3)OCO4)CN2CC(=O)Nc2c(CC)cccc2CC)cc1
remaining binding (cell-free assay, competition with immobilised ligand; 1 µM): 99%

c1cncc(-c2cccc(Nc3nccc(NC4CCCCC4)n3)c2)c1
remaining binding (binding, competition with immobilised ligand; 10 µM): 77%

Cn1nc(C(F)(F)F)cc1-c1cnc(N2CCc3cc(S(=O)(=O)Nc4c(F)cc(Cl)cc4F)cc(N4CCCC4=O)c32)nc1
remaining binding (cell-free assay, competition with immobilised ligand; 1 µM): 81%

O=C(c1ccc(Nc2nccc(-c3cc4ccccc4s3)n2)cc1)N1CCC(N2CCCC2)CC1
remaining binding (binding, competition with immobilised ligand; 1 µM): 96%
